# Measurements: ChEMBL document CHEMBL4689842, “EUbOPEN Chemogenomics Library wave 1” (2021)
# System: U2OS
# Experiment: Multiplex assay against U2OS
# Type: toxicity, cell-based
# Settings: human
# Outline: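 Imaging took place on a CQ1 microscope at 37°C and 5% CO2 once compound had been added to live cells stained at seeding with Hoechst33342, BioTracker Green Microtubule Cytoskeleton Dye, MitoTracker Red and Annexin V Alexa Fluor 680. CellPathfinder machine-learning gating classed cells as Hoechst high-intensity objects or normal cells, classed normal cells as having healthy, pyknosed or fragmented nuclei, and classed pyknosed cells as mitotic or apoptotic. Tubulin, mitochondrial-mass and membrane-permeability phenotypes are per cents of the healthy-nucleus cells.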
# [1] = 12 h, 1 µM, compound concentration 1 uM, replicate 1
# [2] = 12 h, 1 µM, compound concentration 1 uM, replicate 2
# [3] = 12 h, 10 µM, compound concentration 10 uM, replicate 1
# [4] = 12 h, 10 µM, compound concentration 10 uM, replicate 2
# [5] = 24 h, 1 µM, compound concentration 1 uM, replicate 1
# [6] = 24 h, 1 µM, compound concentration 1 uM, replicate 2
# [7] = 24 h, 10 µM, compound concentration 10 uM, replicate 1
# [8] = 24 h, 10 µM, compound concentration 10 uM, replicate 2
# [9] = 48 h, 1 µM, compound concentration 1 uM, replicate 1
# [10] = 48 h, 1 µM, compound concentration 1 uM, replicate 2
# [11] = 48 h, 10 µM, compound concentration 10 uM, replicate 1
# [12] = 48 h, 10 µM, compound concentration 10 uM, replicate 2
compound,measurement,setting,value
Cc1ccc(C(=O)Nc2cccc(C(F)(F)F)c2)cc1Nc1nc(-c2cccnc2)nc2c1cnn2C,Population Apoptotic (%),[1],41%
same,Population Fragmented Nuclei (%),[1],18%
same,Population Healthy Nuclei (%),[1],63%
same,Population Hoechst High Intensity Objects (%),[1],10%
same,Population Membrane Permeable-Phenotype (%),[1],8%
same,Population Mitochondria Different-Phenotype (%),[1],12%
same,Population Mitotic Cells (%),[1],58%
same,Population Normal (%),[1],89%
same,Population Pyknosed Nuclei (%),[1],18%
same,Population Tubulin-Different-Phenotype (%),[1],13%
same,Total Cell Count,[1],151
same,Population Apoptotic (%),[2],50%
same,Population Fragmented Nuclei (%),[2],14%
same,Population Healthy Nuclei (%),[2],73%
same,Population Hoechst High Intensity Objects (%),[2],3%
same,Population Membrane Permeable-Phenotype (%),[2],6%
same,Population Mitochondria Different-Phenotype (%),[2],25%
same,Population Mitotic Cells (%),[2],50%
same,Population Normal (%),[2],96%
same,Population Pyknosed Nuclei (%),[2],12%
same,Population Tubulin-Different-Phenotype (%),[2],14%
same,Total Cell Count,[2],101
same,Population Apoptotic (%),[3],69%
same,Population Fragmented Nuclei (%),[3],13%
same,Population Healthy Nuclei (%),[3],48%
same,Population Hoechst High Intensity Objects (%),[3],6%
same,Population Membrane Permeable-Phenotype (%),[3],53%
same,Population Mitochondria Different-Phenotype (%),[3],87%
same,Population Mitotic Cells (%),[3],30%
same,Population Normal (%),[3],93%
same,Population Pyknosed Nuclei (%),[3],38%
same,Population Tubulin-Different-Phenotype (%),[3],98%
same,Total Cell Count,[3],147
same,Population Apoptotic (%),[4],61%
same,Population Fragmented Nuclei (%),[4],18%
same,Population Healthy Nuclei (%),[4],42%
same,Population Hoechst High Intensity Objects (%),[4],8%
same,Population Membrane Permeable-Phenotype (%),[4],78%
same,Population Mitochondria Different-Phenotype (%),[4],92%
same,Population Mitotic Cells (%),[4],38%
same,Population Normal (%),[4],91%
same,Population Pyknosed Nuclei (%),[4],39%
same,Population Tubulin-Different-Phenotype (%),[4],100%
same,Total Cell Count,[4],66
same,Population Apoptotic (%),[5],42%
same,Population Fragmented Nuclei (%),[5],10%
same,Population Healthy Nuclei (%),[5],75%
same,Population Hoechst High Intensity Objects (%),[5],9%
same,Population Membrane Permeable-Phenotype (%),[5],2%
same,Population Mitochondria Different-Phenotype (%),[5],14%
same,Population Mitotic Cells (%),[5],57%
same,Population Normal (%),[5],90%
same,Population Pyknosed Nuclei (%),[5],13%
same,Population Tubulin-Different-Phenotype (%),[5],8%
same,Total Cell Count,[5],153
same,Population Apoptotic (%),[6],27%
same,Population Fragmented Nuclei (%),[6],12%
same,Population Healthy Nuclei (%),[6],72%
same,Population Hoechst High Intensity Objects (%),[6],3%
same,Population Membrane Permeable-Phenotype (%),[6],7%
same,Population Mitochondria Different-Phenotype (%),[6],29%
same,Population Mitotic Cells (%),[6],72%
same,Population Normal (%),[6],96%
same,Population Pyknosed Nuclei (%),[6],14%
same,Population Tubulin-Different-Phenotype (%),[6],16%
same,Total Cell Count,[6],101
same,Population Healthy Nuclei (%),[7],16%
same,Population Hoechst High Intensity Objects (%),[7],4%
same,Population Membrane Permeable-Phenotype (%),[7],80%
same,Population Mitochondria Different-Phenotype (%),[7],100%
same,Population Mitotic Cells (%),[7],10%
same,Population Normal (%),[7],95%
same,Population Pyknosed Nuclei (%),[7],57%
same,Total Cell Count,[7],166
same,Population Apoptotic (%),[8],90%
same,Population Fragmented Nuclei (%),[8],26%
same,Population Healthy Nuclei (%),[8],11%
same,Population Hoechst High Intensity Objects (%),[8],20%
same,Population Membrane Permeable-Phenotype (%),[8],100%
same,Population Mitochondria Different-Phenotype (%),[8],75%
same,Population Mitotic Cells (%),[8],9%
same,Population Normal (%),[8],79%
same,Population Pyknosed Nuclei (%),[8],61%
same,Population Tubulin-Different-Phenotype (%),[8],100%
same,Total Cell Count,[8],77
same,Population Apoptotic (%),[9],58%
same,Population Fragmented Nuclei (%),[9],11%
same,Population Healthy Nuclei (%),[9],80%
same,Population Hoechst High Intensity Objects (%),[9],4%
same,Population Membrane Permeable-Phenotype (%),[9],6%
same,Population Mitochondria Different-Phenotype (%),[9],22%
same,Population Mitotic Cells (%),[9],41%
same,Population Normal (%),[9],95%
same,Population Pyknosed Nuclei (%),[9],8%
same,Population Tubulin-Different-Phenotype (%),[9],10%
same,Total Cell Count,[9],140
same,Population Apoptotic (%),[10],70%
same,Population Fragmented Nuclei (%),[10],7%
same,Population Healthy Nuclei (%),[10],78%
same,Population Hoechst High Intensity Objects (%),[10],10%
same,Population Membrane Permeable-Phenotype (%),[10],11%
same,Population Mitochondria Different-Phenotype (%),[10],29%
same,Population Mitotic Cells (%),[10],30%
same,Population Normal (%),[10],89%
same,Population Pyknosed Nuclei (%),[10],14%
same,Population Tubulin-Different-Phenotype (%),[10],22%
same,Total Cell Count,[10],93
same,Population Apoptotic (%),[11],96%
same,Population Fragmented Nuclei (%),[11],35%
same,Population Healthy Nuclei (%),[11],10%
same,Population Hoechst High Intensity Objects (%),[11],10%
same,Population Membrane Permeable-Phenotype (%),[11],100%
same,Population Mitochondria Different-Phenotype (%),[11],100%
same,Population Mitotic Cells (%),[11],3%
same,Population Normal (%),[11],90%
same,Population Pyknosed Nuclei (%),[11],54%
same,Population Tubulin-Different-Phenotype (%),[11],100%
same,Total Cell Count,[11],219
same,Population Apoptotic (%),[12],100%
same,Population Fragmented Nuclei (%),[12],25%
same,Population Healthy Nuclei (%),[12],21%
same,Population Hoechst High Intensity Objects (%),[12],28%
same,Population Mitotic Cells (%),[12],0%
same,Population Normal (%),[12],71%
same,Population Pyknosed Nuclei (%),[12],53%
same,Total Cell Count,[12],77
